What was measured:
[1] = biological target: T1, 5-hydroxytryptamine receptor 1B (Homo sapiens, UniProt P28222); experiment: Antagonism tested at 1 uM against the agonist-induced inhibitory effect of 10 nM 5-carbamoyltryptamine(5-CT); format: functional
Summary of the method: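 Run in the same forskolin-stimulated cAMP system, with h5-HT1B receptors expressed in CHO-K1 cells. The compound at 1 µM was tested against the inhibition of cAMP formation produced by 10 nM 5-CT. Values are the mean of two or three experiments, each in duplicate.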

[2] = biological target: T1, 5-hydroxytryptamine receptor 1B; experiment: Agonist activity at 5-hydroxytryptamine 1B receptor by measuring the inhibition of forskolin-stimulated cAMP formation; format: functional
Summary of the method: (§1)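 Human 5-HT1B receptors expressed in CHO-K1 cells. Agonist response read as inhibition of forskolin-stimulated cAMP formation. EC50 determined, and Emax expressed as a percentage of the maximal inhibition produced by 1 µM 5-HT. Values are the mean of two or three experiments, each run in duplicate, with individual values typically within ±10-20% of the mean.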

[3] = biological target: T2, 5-hydroxytryptamine receptor 1A (Homo sapiens, UniProt P08908); experiment: Receptor binding affinity for cloned human 5-hydroxytryptamine 1A receptor in HeLa cells; format: cell-based
T2 sequence (P08908 whole entry): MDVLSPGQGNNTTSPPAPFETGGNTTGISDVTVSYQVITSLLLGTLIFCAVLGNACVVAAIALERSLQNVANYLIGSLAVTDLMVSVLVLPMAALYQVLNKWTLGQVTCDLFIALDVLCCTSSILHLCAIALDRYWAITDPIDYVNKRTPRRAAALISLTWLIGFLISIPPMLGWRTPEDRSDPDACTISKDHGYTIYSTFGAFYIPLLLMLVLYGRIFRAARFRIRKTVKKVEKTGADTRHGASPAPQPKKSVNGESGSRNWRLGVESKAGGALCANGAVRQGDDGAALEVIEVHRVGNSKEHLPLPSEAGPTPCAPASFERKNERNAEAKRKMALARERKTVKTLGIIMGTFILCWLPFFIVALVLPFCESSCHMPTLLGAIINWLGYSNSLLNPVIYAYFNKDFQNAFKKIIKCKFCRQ

[4] = biological target: T1, 5-hydroxytryptamine receptor 1B; experiment: Receptor binding affinity for cloned human 5-hydroxytryptamine 1B receptor in Cos-7 cells; format: cell-based
[5] = biological target: 5-hydroxytryptamine receptor 1D (Homo sapiens, UniProt P28221); experiment: Receptor binding affinity for cloned human 5-hydroxytryptamine 1D receptor in Cos-7 cells; format: cell-based
[6] = biological target: T1, 5-hydroxytryptamine receptor 1B; experiment: Percentage Maximal inhibition obtained with 1 uM 5-HT against 5-hydroxytryptamine 1B receptor; summary of the method: as §1
[7] = biological target: T1, 5-hydroxytryptamine receptor 1B; conditions: 1 uM

T1 sequence (P28222 whole entry): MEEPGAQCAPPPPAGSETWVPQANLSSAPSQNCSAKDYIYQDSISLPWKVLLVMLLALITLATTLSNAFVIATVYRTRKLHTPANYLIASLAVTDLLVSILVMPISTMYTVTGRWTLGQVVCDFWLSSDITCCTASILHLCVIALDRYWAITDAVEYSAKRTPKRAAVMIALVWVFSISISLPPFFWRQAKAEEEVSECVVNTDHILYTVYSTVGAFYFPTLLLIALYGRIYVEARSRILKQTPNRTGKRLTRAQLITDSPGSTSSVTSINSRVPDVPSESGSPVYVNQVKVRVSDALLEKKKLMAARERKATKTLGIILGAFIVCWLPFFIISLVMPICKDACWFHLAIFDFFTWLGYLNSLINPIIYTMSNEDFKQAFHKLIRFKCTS
Sequence of 5-hydroxytryptamine receptor 1D (P28221 whole entry): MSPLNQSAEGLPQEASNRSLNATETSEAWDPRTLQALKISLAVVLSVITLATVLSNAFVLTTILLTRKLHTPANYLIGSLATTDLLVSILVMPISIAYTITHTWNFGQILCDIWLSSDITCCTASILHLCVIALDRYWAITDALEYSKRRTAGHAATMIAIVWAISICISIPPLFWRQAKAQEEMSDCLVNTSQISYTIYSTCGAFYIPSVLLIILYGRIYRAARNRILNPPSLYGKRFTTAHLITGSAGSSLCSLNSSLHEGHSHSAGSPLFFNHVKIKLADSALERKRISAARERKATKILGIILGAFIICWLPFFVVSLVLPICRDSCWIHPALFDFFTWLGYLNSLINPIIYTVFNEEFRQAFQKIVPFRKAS

**Q.** `c1ccc2c(N3CCNCC3)cccc2c1` was tested. Which Antagonism [1] did it give?
**A.** The Antagonism was 96%.

**Q.** What about the EC50 [2] of the same compound?
**A.** Its EC50 is greater than 1000 nM.

**Q.** And the Ki [3]?
**A.** The Ki was 9.2 nM.

**Q.** And the Ki [4]?
**A.** The Ki was 10.1 nM.

**Q.** What about the Ki [5] of the same compound?
**A.** The Ki was 6.2 nM.

**Q.** What about the Emax [6] of the same compound?
**A.** Its Emax is less than 10%.

**Q.** For `COc1ccc2ccc(N3CCNCC3)cc2c1`, which Antagonism [1] is on record?
**A.** The Antagonism was 95%.

**Q.** And the EC50 [2]?
**A.** Its EC50 is greater than 1000 nM.

**Q.** What about the Ki [3] of the same compound?
**A.** Its Ki is 2.8 nM.

**Q.** And the Ki [4]?
**A.** Its Ki is 2 nM.

**Q.** What about the Ki [5] of the same compound?
**A.** The Ki was 0.7 nM.

**Q.** What about the Emax [6] of the same compound?
**A.** The Emax was less than 10%.

**Q.** Which results are given for `COc1cccc(N2CCN(C(=O)COc3ccc4cccc(N5CCN(C)CC5)c4c3)CC2)c1OC`?
**A.** Antagonism [1]: 47%; EC50 [2]: 30 nM; Ki [3]: 13.4 nM; Ki [4]: 0.44 nM; Ki [5]: 0.62 nM; Emax [6]: 69%

**Q.** How did the Antagonism [1] turn out when `Cc1cc(C)c(N2CCN(C(=O)COc3ccc4cccc(N5CCN(C)CC5)c4c3)CC2)c(C)c1` was run?
**A.** The Antagonism was 46%.

**Q.** And the EC50 [2]?
**A.** The EC50 was 25 nM.

**Q.** And the Ki [3]?
**A.** Its Ki is 117 nM.

**Q.** What about the Ki [4] of the same compound?
**A.** The Ki was 1.4 nM.

**Q.** And the Ki [5]?
**A.** Its Ki is 1.9 nM.

**Q.** And the Emax [6]?
**A.** Its Emax is 26%.

**Q.** With `CN1CCN(c2cccc3ccc(OCC(=O)N4CCN(c5cccc6ccccc56)CC4)cc23)CC1` as the compound, how does the Antagonism [1] read?
**A.** Its Antagonism is 57%.

**Q.** What about the EC50 [2] of the same compound?
**A.** The EC50 was greater than 1000 nM.

**Q.** And the Ki [3]?
**A.** The Ki was 114 nM.

**Q.** What about the Ki [4] of the same compound?
**A.** Its Ki is 0.43 nM.

**Q.** What about the Ki [5] of the same compound?
**A.** Its Ki is 0.88 nM.

**Q.** And the Emax [6]?
**A.** The Emax was less than 10%.

**Q.** For `CN1CCN(c2cccc3ccc(OCC(=O)N4CCN(c5cccc6c5OCCO6)CC4)cc23)CC1`, which Antagonism [1] is on record?
**A.** Its Antagonism is 45%.

**Q.** And the EC50 [2]?
**A.** The EC50 was 25 nM.

**Q.** And the Ki [3]?
**A.** Its Ki is 14.1 nM.

**Q.** What about the Ki [4] of the same compound?
**A.** Its Ki is 0.43 nM.

**Q.** And the Ki [5]?
**A.** Its Ki is 0.45 nM.

**Q.** And the Emax [6]?
**A.** The Emax was 58%.

**Q.** With `Cc1ccccc1N1CCN(C(=O)COc2ccc3cccc(N4CCN(C)CC4)c3c2)CC1` as the compound, how does the EC50 [2] read?
**A.** The EC50 was greater than 1000 nM.

**Q.** What about the Ki [4] of the same compound?
**A.** The Ki was 0.3 nM.

**Q.** What about the Antagonism [7] of the same compound?
**A.** Its Antagonism is 80%.

**Q.** What about the Ki [5] of the same compound?
**A.** Its Ki is 0.69 nM.

**Q.** What about the Emax [6] of the same compound?
**A.** The Emax was less than 10%.

**Q.** How did the Antagonism [1] turn out when `Cc1ccccc1CN1CCN(C(=O)COc2ccc3cccc(N4CCN(C)CC4)c3c2)CC1` was run?
**A.** Its Antagonism is 87%.

**Q.** What about the EC50 [2] of the same compound?
**A.** Its EC50 is greater than 1000 nM.

**Q.** And the Ki [3]?
**A.** The Ki was 22.7 nM.

**Q.** What about the Ki [4] of the same compound?
**A.** Its Ki is 0.2 nM.

**Q.** What about the Ki [5] of the same compound?
**A.** The Ki was 0.55 nM.

**Q.** And the Emax [6]?
**A.** The Emax was less than 10%.

**Q.** How did the Antagonism [1] turn out when `CN1CCN(c2cccc3ccc(OCC(=O)N4CCN(c5ccccc5C#N)CC4)cc23)CC1` was run?
**A.** Its Antagonism is 56%.

**Q.** And the EC50 [2]?
**A.** The EC50 was 28 nM.

**Q.** What about the Ki [3] of the same compound?
**A.** The Ki was 12.3 nM.

**Q.** What about the Ki [4] of the same compound?
**A.** Its Ki is 0.38 nM.

**Q.** What about the Ki [5] of the same compound?
**A.** The Ki was 0.51 nM.

**Q.** What about the Emax [6] of the same compound?
**A.** Its Emax is 48%.
